# Experimental data taken from ChEMBL document CHEMBL2401719, “The development of a new class of inhibitors for betaine-homocysteine S-methyltransferase” (Eur J Med Chem, 2013).
# Experiments:
# [1] = biological target: T1, Betaine--homocysteine S-methyltransferase 1 (Homo sapiens) (UniProt Q93088); experiment: Inhibition of human recombinant BHMT using N-methyl-[14C]-betaine/D,L-homocysteine as substrate at 20 uM after 30 mins by scintiillation counting analysis
# T1 sequence (whole entry): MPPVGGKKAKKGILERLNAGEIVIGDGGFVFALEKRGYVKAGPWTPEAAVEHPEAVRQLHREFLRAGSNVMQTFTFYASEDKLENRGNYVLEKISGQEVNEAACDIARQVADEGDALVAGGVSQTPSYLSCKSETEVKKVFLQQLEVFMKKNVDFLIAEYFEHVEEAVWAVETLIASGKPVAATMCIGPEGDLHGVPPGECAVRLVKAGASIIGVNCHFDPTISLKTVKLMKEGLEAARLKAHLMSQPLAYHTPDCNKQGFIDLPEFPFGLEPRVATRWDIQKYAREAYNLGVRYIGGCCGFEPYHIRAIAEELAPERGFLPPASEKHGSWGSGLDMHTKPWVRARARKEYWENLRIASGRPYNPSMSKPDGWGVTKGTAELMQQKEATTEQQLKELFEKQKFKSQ
# Summary of the method: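 Human recombinant BHMT assayed in pH 7.5 buffer with 0.25 mM betaine and 0.1 mM D,L-homocysteine, compound at a single fixed concentration. Percent inhibition is the average of triplicates, with data reproducible within ±15%.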
# [2] = biological target: T2, Betaine--homocysteine S-methyltransferase 1 (Homo sapiens, UniProt Q93088); experiment: Inhibition of human recombinant BHMT using N-methyl-[14C]-betaine/D,L-homocysteine as substrate after 30 mins by scintiillation counting analysis
# T2 sequence (Q93088 whole entry): T1 sequence (whole entry)
# Summary of the method: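 Human recombinant BHMT assayed in pH 7.5 buffer with 2 mM betaine and 1 mM D,L-homocysteine. Each IC50 data point was run in duplicate.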
Structure (SMILES),inhibition [1] [%],IC50 [2] [µM]
NC(CCSCCCCC(=O)O)[PH](=O)O (racemic),95,5
CC(C)(CCSCCC(N)[PH](=O)O)CC(=O)O (racemic),99,1.1
CNC(=O)C(N)CCSCCCCC(=O)O (racemic),8,–
CS(=O)(=O)NC(=O)C(N)CCSCCCCC(=O)O (racemic),67,–
N#CC(N)CCSCCCCC(=O)O (racemic),9,–
NC(=O)C(N)CCSCCCCC(=O)O (racemic),17,–
NC(CCSCCCCC(=O)O)C(=O)N1CCCCC1 (racemic),9,–
NC(CCSCCCCC(=O)O)c1nc(=O)o[nH]1 (racemic),15,–

# More lines, main results first:
inhibition [1] [%],Structure (SMILES),IC50 [2] [µM]
24,O=C(O)CCCCS[C@@H]1CN[C@H](C(=O)O)C1,–
0,O=C(O)CCCCS[C@H]1CN[C@H](C(=O)O)C1,–
58,NC(CCSCCCCC(=O)O)P(=O)(O)O (racemic),219
0,NC(CCSCCCCC(=O)O)c1nnn[nH]1 (racemic),–
28,NNC(=O)C(N)CCSCCCCC(=O)O (racemic),–
